Bioassay records as filed in PubChem.
FGF22 binding: shifts melting point of recombinant human FGF22; activity (Tm shift, normalised), % at 9.99 µM; AID 651658; actives 1.5% (n = 340,000); recombinant FGF22 thermal shift, SYPRO orange fluorescence; percent of sucrose octasulfate shift, DMSO zero; Q9HCT0;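 active = mean Tm shift, scaled 0 neutral to 100 positive control, at about 1.3% or above, every replicate too, limit read from the data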
Target sequence (Q9HCT0 whole entry, looked up): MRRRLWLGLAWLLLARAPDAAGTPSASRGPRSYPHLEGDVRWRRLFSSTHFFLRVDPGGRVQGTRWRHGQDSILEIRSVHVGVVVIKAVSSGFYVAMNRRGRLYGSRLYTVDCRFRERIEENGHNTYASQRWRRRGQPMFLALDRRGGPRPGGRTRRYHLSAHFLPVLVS
PGC1a acetyl inh: PGC1a acetylation modulation, inhibitor mode; U2OS PGC1a acetylation, AlphaScreen anti-acetyl-lysine; with virally co-expressed GCN5 acetyltransferase; actives 0.17% (n = 350,000); inhibition, % at 15.6 µM; AID 651687;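 active = every replicate shows inhibition of at least 40%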;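 note: 0% = neutral control wells and 100% = positive control wells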
Cneo AK release: Cryptococcus neoformans lysis via adenylate kinase release | C. neoformans lysis, adenylate kinase release luminescence, 4 h; normalised: neutral wells 0, clomiphene wells 100 | actives 0.2% (n = 360,000) | lysis activity, % at 15 µM;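 active = mean lysis activity across replicates of at least 80%, whatever share of replicates individually reach that level; inactive = mean lysis activity below 80%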
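Material: C. neoformans cells | Amount: Yeast cell density of 5 × 10^6 cells/mL | Medium: Fresh YPD growth medium | Dosing: Single dose | Times: Static 4 h at 37 °C with compound, 1 h detection | Detection: AK luminescence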
Vif inh: blocks HIV Vif function. HEK293T cells, Vif self-association by quenched fluorescence, imaging, 24 h. inhibition, % at 7.49 µM. actives 0.35% (n = 340,000). AID 602346; in the data active = inhibition above about 50%, passing the limit was not always enough
rRNA inh HTS: inhibitors of bacterial rRNA selective over humanized ribosomes. E. coli WT GFP vs humanized-ribosome RFP mutants, fluorescence, 24 h; stronger effect = lower value; DMSO median 0, no signal -100. actives 1.6% (n = 350,000). GFP signal change (wild-type ribosome), % (test concentration not listed);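 active = significant combined selectivity score with lowered wild-type GFP, culture density cut under 30%, mutant RFP and density less affected; inactive = any of these conditions unmet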
PglD inh: PglD (C. jejuni) enzyme inhibition. purified PglD enzyme, DTNB colorimetric CoA detection. inhibition, % at 12.5 µM. actives 0.098% (n = 360,000). AID 602405; in the data active = inhibition above about 16%, passing the limit was not always enough
* = called active by the depositor; . = not tested or not shown. Rows were chosen to be rich in hits. Some 2.9% of all compounds tested hit in one or more screens of this group.

SMILES	FGF22 binding	PGC1a acetyl inh	Cneo AK release	Vif inh	rRNA inh HTS	PglD inh
C/C(=N/NC(=O)CNC(=O)c1cccnc1)c1ccc(Cl)cc1	0	5	2	-5	6	1
Cc1c(C(=O)NCc2ccccc2)oc2ccc(S(=O)(=O)N3CCC4(CC3)OCCO4)cc12	.	-36	-4	5	.	7
CS(=O)(=O)N1CC2(C1)[C@H](c1ccccc1)[C@H](CO)N2CC1CCCC1	0	-9	.	.	-7	.
CCCCCC(=O)NC(=S)Nc1ccc(N2CCOCC2)cc1	0	.	.	-4	-27*	.
COc1ccc(C(=O)Nc2ccc3ccccc3c2)cc1OC	0	-3	0	-1	-2	6
CO[C@@H]1CN(C)C(=O)c2cc(NC(=O)C3CC3)ccc2OC[C@H](C)N(C(C)=O)C[C@H]1C	0	7	-13	.	0	-2
CCOC(=O)C1(CCOc2ccccc2)CCN(Cc2ccc(-n3cccn3)cc2)CC1	44*	.	-1	-1	-58	3
Cc1cccc(-c2cc(C(=O)Nc3ccc4c(c3)OCCO4)c3ccccc3n2)c1	.	-36	1	-4	.	-2
COCCNC(=S)Nc1ccc(Cl)c(Cl)c1	0	.	.	20	5	.
C/C(=N\Nc1ccc(Cl)cc1)c1c(O)cc(C)oc1=O	43*	24	.	3	-16	.
Cc1ccccc1S(=O)(=O)NC1OC(=O)C(Oc2ccccc2)=C1Br (stereo not drawn)	43*	.	.	0	9	.
CCCCCCn1c(N(CC)CC)nc2c1c(=O)[nH]c(=O)n2C	.	.	-1	52*	.	2
CC(C)NC(=O)Nc1cccc2c1O[C@@H](CN(C)S(=O)(=O)c1ccccc1)[C@@H](C)CN([C@@H](C)CO)C2=O	0	2	59	.	2	4
COc1ccc(CCn2c(N)c(S(=O)(=O)c3cccs3)c3nc4ccccc4nc32)cc1OC	0	2	-1	-7	-21*	-2
CC1(C)CC(=O)C=C(c2ccc(COC(=O)c3ccccc3)cc2)C1=O	0	7	0	.	-20*	-4
C[C@@H]1CN([C@@H](C)CO)C(=O)c2cc(NC(=O)Cc3ccccc3)ccc2O[C@H]1CN(C)C(=O)Nc1cccc2ccccc12	-1	1	3	.	-1	1
O=c1c2ccccc2nc(COc2ccccc2)n1/N=C/c1ccc(O)cc1O	0	.	.	-7	-31*	.
COc1ccccc1CNC(=O)C[C@@H]1C[C@@H]2c3cc(NC(=O)Nc4ccccc4F)ccc3O[C@@H]2[C@@H](CO)O1	0	-12	-10	.	1	-2
Cc1ccc(S(=O)(=O)Nc2cccc3c2O[C@H](CN(C)C(=O)Nc2ccccc2)[C@@H](C)CN([C@@H](C)CO)C3=O)cc1	0	6	1	.	-1	-1
CNC(=O)C[C@H]1CC[C@H]2[C@H](COc3ccc(NC(=O)Nc4ccccc4)cc3C(=O)N2C)O1	0	-7	94*	.	2	3
C[C@H](NC(=O)c1ccccc1Cl)C(=O)NCCc1ccc(S(N)(=O)=O)cc1	0	-3	4	9	5	-1
COc1ccc(C(NC(C)=O)c2cc(Cl)c3cccnc3c2O)cc1 (stereo not drawn)	0	-3	-1	0	-29	9
O=C(NCC1CC1)[C@@H]1[C@@H](CO)[C@@H]2Cn3c(ccc(-c4ccccc4F)c3=O)[C@H]1N2Cc1ccncc1	0	.	-3	.	3	-1
CO[C@@H]1CN(C)C(=O)c2ccc(NC(C)=O)cc2OC[C@H](C)N(Cc2ccncc2)C[C@@H]1C	0	7	1	.	-3	1
O=C(Nc1cccc(-c2cn3ccccc3n2)c1)c1ccccc1	41	.	.	-7	-32*	.
SMILES	FGF22 binding	PGC1a acetyl inh	Cneo AK release	Vif inh	rRNA inh HTS	PglD inh
C[C@@H]1CCCCO[C@H](CN(C)S(=O)(=O)c2ccccc2)[C@@H](C)CN([C@H](C)CO)C(=O)c2cc(NC(=O)CCC(F)(F)F)ccc2O1	3.9*	-8	0	.	3	3
N#C[C@H]1[C@@H](c2ccc(-c3cccnc3)cc2)[C@@H](CO)N1C(=O)Nc1ccc(F)cc1	0	2	-5	.	-4	0
COc1ccc(C#Cc2ccc([C@@H]3[C@H]4CN(C(C)=O)CC(=O)N4[C@H]3CO)cc2)cc1	.	0	.	.	-5	.
Cc1ccc(-c2cnc3c(c2)C(=O)N([C@@H](C)CO)C[C@@H](C)[C@@H](CN(C)C(=O)c2cccnc2)O3)cc1	0	11	-1	.	0	-2
Cn1nc(C(=O)Nc2ccc(Cl)c(S(=O)(=O)N3CCOCC3)c2)c2ccccc2c1=O	0	-3	1	-3	23	1
CSc1ncccc1C(=O)OCC(=O)Nc1ccc(C)c(S(=O)(=O)N2CCOCC2)c1	43*	-8	-3	-10	-13	10
O/N=C1\CCCc2ccc3ccccc3c21	0	-2	-12	4	-38*	6
CC(C)(C)c1ccc(NC(=O)Nc2ccc(F)cc2)cc1	43*	13	-5	16	-38	4
CNC(=O)C[C@H]1CC[C@@H]2[C@H](COC[C@H](O)CN2Cc2ccc(Cl)c(Cl)c2)O1	0	7	-3	.	-2	-2
COc1cc(NC(=O)COC(=O)/C=C/c2ccc(O)c(OC)c2)cc(OC)c1	0	3	.	26	-29*	.
O=C(NCCc1ccccc1)Nc1ccc(Cl)cc1	.	.	.	-6	.	.
CCCn1c(SCC(=O)Nc2cc(C)on2)nc2c1c(=O)n(C)c(=O)n2C	.	.	1	-7	.	7
CCN(CC(=O)Nc1c(F)cccc1F)C(=O)CN1C(=O)c2ccccc2C1=O	0	.	-2	5	2	3
Cc1ccc(SCCC(=O)Nc2c(C)n(C)n(-c3ccccc3)c2=O)cc1	.	4	-3	-1	.	7
O=[N+]([O-])c1ccc(/C([O-])=C(/C(=S)Nc2ccccc2F)[n+]2ccccc2)cc1	0	-9	7	0	15	1
C[C@H](NC(=O)c1ccc(Cl)cc1)C(=O)NCCc1ccc(S(N)(=O)=O)cc1	44*	19	.	13	5	.
